# Data: article PMC3569859 (Bioorganic & medicinal chemistry, 2008)
# System: sodium currents expressed in rat hippocampal neurons
# Assay type: cell-based
# Details: cultured hippocampal neurons
# How it was run: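 E18 rat hippocampal neurons were trypsin-dissociated and kept up to 4 weeks on poly-L-lysine over a glial monolayer in serum-free MEM with N2. Whole-cell clamp was done at 20–22 °C with a CsF pipette and a 30 mM NaCl bath containing Cd2+ and TEA, both pH 7.3. After 5 min at −90 mV, 25 ms steps to −10 mV were applied with P/4 leak subtraction. Test compound was superfused at 50 μM, then washed out.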
row,SMILES,Reversibility of Na current block on washout
1,"CC(C)c1cc(CCCCC(O)(C(N)=O)C(F)(F)F)cc(C(C)C)c1O (centres unmarked) [Compound 4, 2-Hydroxy-6-(4-hydroxy-3,5-diisopropyl-phenyl)-2-trifluoromethyl-hexanoic acid amide]",fully reversible
2,"CC(C)c1cc(CCCCCCC(O)(C(N)=O)C(F)(F)F)cc(C(C)C)c1O (centres unmarked) [Compound 5, 2-Hydroxy-8-(4-hydroxy-3,5-diisopropyl-phenyl)-2-trifluoromethyl-octanoic acid amide]",fully reversible
